The nature of series [1]: CD spectroscopy of peptide helicity and thermostability. The format is physicochemical. Particulars: peptide 0.1 mg/mL in sodium phosphate buffer pH 7.4, 24°C. In a few lines: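 Peptide at 0.1 mg/mL in sodium phosphate buffer, pH 7.4, in a quartz cuvette with 0.2 cm path length. Far-UV CD spectra were scanned from 185 to 240 nm at 24°C. Signal was normalised to mean residue ellipticity to estimate helical content. For thermostability, ellipticity was followed while temperature was raised from 10 to 90°C.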

The next series has as its system pepsin. Kind of series: Peptide proteolysis by pepsin, loss of intact peptide by MALDI-TOF MS. The format is in vitro ADME. Particulars: for susceptibility to proteolysis by pepsin (in words): pepsin 0.5 μg/ml, 10% acetic acid pH 2, peptide 500 μg/ml, 37°C, MALDI-TOF MS; for remaining at 24 h, 500 μg/ml: pepsin, pH 2.
Another series has as its system chymotrypsin. The series is described as follows: Peptide proteolysis by chymotrypsin, loss of intact peptide by MALDI-TOF MS. The format is in vitro ADME. Particulars: pH 7.
For another series, the target named is human ABCA1 (Homo sapiens, UniProt O95477). The series is described as follows: Cholesterol efflux from ABCA1 transfected BHK cells. The format is cell-based. Particulars: [3H] cholesterol, 18 h with peptide.
The conditions of series [2]: cited from earlier work.

Bridge positions count the residues as written; N and C are the ends. Square brackets hold non-standard residues; d marks the D form. Peptide text beside a SMILES is read from it. R8 = C=CCCCCCC[C@@](C)(N)C(=O)O; S5 = C=CCCC[C@](C)(N)C(=O)O

Chain of human ABCA1 (O95477 whole entry): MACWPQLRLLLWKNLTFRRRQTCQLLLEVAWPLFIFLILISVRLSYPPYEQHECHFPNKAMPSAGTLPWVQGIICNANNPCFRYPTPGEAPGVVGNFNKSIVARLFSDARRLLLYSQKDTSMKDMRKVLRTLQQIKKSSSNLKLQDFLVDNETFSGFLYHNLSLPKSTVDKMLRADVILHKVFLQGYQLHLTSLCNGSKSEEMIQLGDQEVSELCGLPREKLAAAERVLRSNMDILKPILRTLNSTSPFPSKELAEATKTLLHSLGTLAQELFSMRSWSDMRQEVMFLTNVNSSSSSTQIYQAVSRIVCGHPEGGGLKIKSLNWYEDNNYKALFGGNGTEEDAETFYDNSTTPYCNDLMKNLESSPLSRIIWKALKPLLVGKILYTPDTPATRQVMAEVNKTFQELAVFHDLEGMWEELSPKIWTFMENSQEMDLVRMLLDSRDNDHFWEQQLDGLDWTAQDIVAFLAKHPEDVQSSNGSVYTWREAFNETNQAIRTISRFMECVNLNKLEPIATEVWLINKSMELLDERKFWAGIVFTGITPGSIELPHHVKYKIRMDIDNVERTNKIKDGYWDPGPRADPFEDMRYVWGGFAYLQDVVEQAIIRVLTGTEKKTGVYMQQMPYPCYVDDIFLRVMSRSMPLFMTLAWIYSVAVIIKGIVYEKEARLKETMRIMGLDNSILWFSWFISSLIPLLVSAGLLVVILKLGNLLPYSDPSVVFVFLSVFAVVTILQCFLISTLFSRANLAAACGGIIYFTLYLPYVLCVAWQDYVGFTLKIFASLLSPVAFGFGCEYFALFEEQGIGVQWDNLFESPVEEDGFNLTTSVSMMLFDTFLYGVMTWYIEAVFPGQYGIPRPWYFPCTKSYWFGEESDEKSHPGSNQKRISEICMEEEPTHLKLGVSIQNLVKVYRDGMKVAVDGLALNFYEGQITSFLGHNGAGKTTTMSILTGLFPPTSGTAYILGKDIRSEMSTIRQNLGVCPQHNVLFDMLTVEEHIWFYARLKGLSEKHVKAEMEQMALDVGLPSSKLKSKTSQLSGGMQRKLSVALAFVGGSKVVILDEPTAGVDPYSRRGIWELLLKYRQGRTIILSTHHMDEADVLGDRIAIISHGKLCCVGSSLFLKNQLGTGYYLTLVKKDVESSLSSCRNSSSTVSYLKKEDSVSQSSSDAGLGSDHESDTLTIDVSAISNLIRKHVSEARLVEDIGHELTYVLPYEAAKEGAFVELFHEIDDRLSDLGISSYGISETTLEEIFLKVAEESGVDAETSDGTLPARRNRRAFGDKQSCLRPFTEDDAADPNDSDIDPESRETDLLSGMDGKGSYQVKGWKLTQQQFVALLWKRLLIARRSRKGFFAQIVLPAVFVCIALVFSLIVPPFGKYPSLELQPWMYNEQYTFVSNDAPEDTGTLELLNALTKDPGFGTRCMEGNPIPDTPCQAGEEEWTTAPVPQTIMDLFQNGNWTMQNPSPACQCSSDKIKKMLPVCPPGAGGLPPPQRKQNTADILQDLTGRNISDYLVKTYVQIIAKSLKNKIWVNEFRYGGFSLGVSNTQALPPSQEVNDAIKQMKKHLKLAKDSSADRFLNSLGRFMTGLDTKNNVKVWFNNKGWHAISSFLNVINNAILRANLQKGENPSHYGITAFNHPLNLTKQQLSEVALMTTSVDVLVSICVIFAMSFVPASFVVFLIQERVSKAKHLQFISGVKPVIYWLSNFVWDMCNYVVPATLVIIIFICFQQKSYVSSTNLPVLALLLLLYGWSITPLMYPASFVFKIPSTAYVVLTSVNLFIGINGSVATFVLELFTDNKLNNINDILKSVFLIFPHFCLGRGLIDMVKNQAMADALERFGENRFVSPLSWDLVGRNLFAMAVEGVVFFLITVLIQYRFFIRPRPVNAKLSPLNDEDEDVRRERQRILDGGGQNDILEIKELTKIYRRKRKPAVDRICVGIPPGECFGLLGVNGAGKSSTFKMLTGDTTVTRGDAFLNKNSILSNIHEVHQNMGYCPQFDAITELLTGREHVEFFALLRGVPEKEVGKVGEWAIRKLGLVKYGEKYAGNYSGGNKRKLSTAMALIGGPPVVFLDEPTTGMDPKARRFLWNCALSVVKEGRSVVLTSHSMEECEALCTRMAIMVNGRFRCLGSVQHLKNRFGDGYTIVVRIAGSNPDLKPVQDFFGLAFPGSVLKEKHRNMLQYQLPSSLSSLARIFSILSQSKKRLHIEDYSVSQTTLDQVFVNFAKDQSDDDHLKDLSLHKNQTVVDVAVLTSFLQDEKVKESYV

For `CC(=O)N[C@H](C(=O)N[C@@H](CC(C)C)C(=O)N[C@@H](CC(=O)O)C(=O)N[C@@H](CO)C(=O)N[C@@H](Cc1ccccc1)C(=O)N[C@@H](CCCCN)C(=O)N[C@H](C(=O)N[C@@H](CO)C(=O)N[C@@]1(C)CCCC=CCCC[C@@](C)(C(=O)N[C@@H](CCC(=O)O)C(=O)N[C@@H](CCC(=O)O)C(=O)N[C@@H](Cc2ccc(O)cc2)C(=O)N[C@H](C(=O)N[C@@H](CCCCN)C(=O)N[C@@H](CCCCN)C(=O)N[C@@H](CC(C)C)C(=O)N[C@@H](CC(N)=O)C(=O)N[C@H](C(=O)N[C@@H](CCC(N)=O)C(N)=O)[C@@H](C)O)[C@@H](C)O)NC(=O)[C@H](C)NC(=O)[C@H](CO)NC(=O)[C@H](CC(C)C)NC1=O)C(C)C)C(C)C` [S1A10] (Ac-VLDSFKVS[S5]LSA[S5]EEYTKKLNTQ-NH2; staple 9-13), the “helicity in aqueous buffer at 24°C” value in series [1] came out at 62%. Also, in the series on pepsin, the “susceptibility to proteolysis by pepsin (in words)” value is “resistant to proteolysis”. For the same compound, the fraction remaining at 24 h, 500 μg/ml came to 0.4% in the series with pepsin and 0.6% in the series with chymotrypsin. On human ABCA1, the “increase in cholesterol efflux by the ABCA1 transporter compared to A10” value is recorded as over 10 fold.

For `CC(=O)N[C@H](C(=O)N[C@@H](CC(C)C)C(=O)N[C@@H](CC(=O)O)C(=O)N[C@@H](CO)C(=O)N[C@@H](Cc1ccccc1)C(=O)N[C@@H](CCCCN)C(=O)N[C@H](C(=O)N[C@@H](CO)C(=O)N[C@]1(C)CCCCCCC=CCCC[C@@](C)(C(=O)N[C@H](C(=O)N[C@@H](CCCCN)C(=O)N[C@@H](CCCCN)C(=O)N[C@@H](CC(C)C)C(=O)N[C@@H](CC(N)=O)C(=O)N[C@H](C(=O)N[C@@H](CCC(N)=O)C(N)=O)[C@@H](C)O)[C@@H](C)O)NC(=O)[C@H](CCC(=O)O)NC(=O)[C@H](CCC(=O)O)NC(=O)[C@H](CC(C)C)NC(=O)[C@H](C)NC(=O)[C@H](CO)NC(=O)[C@H](CC(C)C)NC1=O)C(C)C)C(C)C` [S2A10] (Ac-VLDSFKVS[R8]LSALEE[S5]TKKLNTQ-NH2; staple 9-16), the “helicity in aqueous buffer at 24°C” value in series [1] worked out at 97%. Also, in the series with pepsin, the “susceptibility to proteolysis by pepsin (in words)” value is “resistant to proteolysis” and the amount remaining at 24 h, 500 μg/ml stood at 12.2%. The fraction remaining at 24 h, 500 μg/ml in the series with chymotrypsin was 3.8%. Moreover, at human ABCA1, the “increase in cholesterol efflux by the ABCA1 transporter compared to A10” value was over 10 fold.

On to “apoA-I: full length apolipoprotein, the main protein on High Density Lipoproteins”, for which, in series [2] (apoA-I associated with lipids), the “helicity when associated with lipids” value is on record as “over 67%”. Besides, in series [2] (lipid-free apoA-I), the “helicity in the lipid-free state” value was “about 48%”.

In general, amount remaining refers to what is left of the initial amount, in per cent.

The values above are taken from paper PMC3253552 (Biochemical and Biophysical Research Communications, 2011).
